Assay results from ChEMBL document CHEMBL2375304, “Synthesis and anticancer activity of novel 2-pyridyl hexahyrocyclooctathieno[2,3-d]pyrimidine derivatives” (2013).

Tests used:
Format in all cases: functional
BT-549 = assay: Growth inhibition of human BT549 cells after 48 hrs by Sulforhodamine B assay; details: BT-549, 48 h
How it was run: (§1)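 Five-concentration SRB assay using 10-fold or ½-log serial dilutions from a DMSO stock. Exposure is 48 h at 37 °C in 5% CO2 after 24 h preincubation. TCA fixation is followed by SRB staining and a reading at 515 nm. Percentage growth is computed from time-zero, control and treated absorbances. GI50 is the concentration where [(Ti−Tz)/(C−Tz)]×100 = 50, read from the plot against log concentration.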

OVCAR-5 = assay: Growth inhibition of human OVCAR5 cells after 48 hrs by Sulforhodamine B assay; details: OVCAR-5, 48 h
How it was run: (§2)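 Cells were preincubated 24 h at 37 °C, 5% CO2, and a time-zero plate was TCA-fixed. Five concentrations were made by serial dilution from a DMSO stock (400-fold the top concentration) and incubated 48 h. Adherent cells were fixed with 10% final TCA and suspension cells with 16%. Plates were stained with 0.4% SRB and read at 515 nm. GI50 is the concentration giving 50% reduction in net protein increase versus control.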

MDA-MB-435 = assay: Growth inhibition of human MDA-MB-435 cells after 48 hrs by Sulforhodamine B assay; details: MDA-MB-435, 48 h; how it was run: as §1
SK-MEL-2 = assay: Growth inhibition of human SK-MEL-2 cells after 48 hrs by Sulforhodamine B assay; details: SK-MEL-2, 48 h; how it was run: as §2
SW-620 = assay: Growth inhibition of human SW620 cells after 48 hrs by Sulforhodamine B assay; details: SW-620, 48 h; how it was run: as §2
NCI-H322M = assay: Growth inhibition of human NCI-H322M cells after 48 hrs by Sulforhodamine B assay; how it was run: as §2
HOP-92 = assay: Growth inhibition of human HOP92 cells after 48 hrs by Sulforhodamine B assay; details: HOP-92, 48 h; how it was run: as §1
MOLT-4 = assay: Growth inhibition of human MOLT4 cells after 48 hrs by Sulforhodamine B assay; details: MOLT-4, 48 h; how it was run: as §2
K562 = assay: Growth inhibition of human K562 cells after 48 hrs by Sulforhodamine B assay; details: K562, 48 h; how it was run: as §1
CCRF-CEM = assay: Growth inhibition of human CCRF-CEM cells after 48 hrs by Sulforhodamine B assay; how it was run: as §1

Compound	GI50 (BT-549)	GI50 (OVCAR-5)	GI50 (MDA-MB-435)	GI50 (SK-MEL-2)	GI50 (SW-620)	GI50 (NCI-H322M)	GI50 (HOP-92)	GI50 (MOLT-4)	GI50 (K562)	GI50 (CCRF-CEM)
COc1ccc(N2CCN(c3nc(-c4ccccn4)nc4sc5c(c34)CCCCCC5)CC2)cc1	6.92 µM	51.3 µM	5.5 µM	18.2 µM	5.13 µM	5.5 µM	3.24 µM	3.24 µM	4.17 µM	4.37 µM
CN1CCN(c2nc(-c3ccncc3)nc3sc4c(c23)CCCCCC4)CC1	6.31 µM	10.7 µM	11.7 µM	14.5 µM	12 µM	13.2 µM	0.661 µM	3.8 µM	3.55 µM	8.13 µM
c1ccc(-c2nc(N3CCOCC3)c3c4c(sc3n2)CCCCCC4)nc1	4.37 µM	10.2 µM	4.79 µM	7.94 µM	8.91 µM	5.5 µM	0.617 µM	3.8 µM	3.47 µM	3.55 µM
NNc1nc(-c2ccccn2)nc2sc3c(c12)CCCCCC3	9.77 µM	8.71 µM	5.13 µM	14.5 µM	4.57 µM	5.37 µM	3.55 µM	3.63 µM	3.8 µM	4.47 µM
O=c1[nH]c(-c2ccncc2)nc2sc3c(c12)CCCCCC3	> 100 µM	> 100 µM	> 100 µM	> 100 µM	> 100 µM	> 100 µM	> 100 µM	> 100 µM	> 100 µM	> 100 µM
O=c1[nH]c(-c2ccccn2)nc2sc3c(c12)CCCCCC3	5.62 µM	91.2 µM	> 100 µM	> 100 µM	4.9 µM	85.1 µM	3.89 µM	2.4 µM	1 µM	0.912 µM
